# Data published in ChEMBL document CHEMBL3808369, “Identification of Cyproheptadine as an Inhibitor of SET Domain Containing Lysine Methyltransferase 7/9 (Set7/9) That Regulates Estrogen-Dependent Transcription” (J Med Chem, 2016).
# Calls of active or inactive are those of the source. No cut-off for these calls is given here.
# How the values were obtained:
# [1] = target: T1, Histone-lysine N-methyltransferase SETD7 (Homo sapiens) (UniProt Q8WTS6); assay: Inhibition of Set7/9 in human MCF7 cells assessed as suppression of beta-estradiol-induced pS2 mRNA expression at 3 to 10 uM preincubated for 18 hrs followed by beta-estradiol addition measured after 24 hrs by RT-PCR analysis; assay type: cell-based; details: in the assay text read “preincubated for 24 hrs” for “preincubated for 18 hrs”
# T1 sequence (whole entry): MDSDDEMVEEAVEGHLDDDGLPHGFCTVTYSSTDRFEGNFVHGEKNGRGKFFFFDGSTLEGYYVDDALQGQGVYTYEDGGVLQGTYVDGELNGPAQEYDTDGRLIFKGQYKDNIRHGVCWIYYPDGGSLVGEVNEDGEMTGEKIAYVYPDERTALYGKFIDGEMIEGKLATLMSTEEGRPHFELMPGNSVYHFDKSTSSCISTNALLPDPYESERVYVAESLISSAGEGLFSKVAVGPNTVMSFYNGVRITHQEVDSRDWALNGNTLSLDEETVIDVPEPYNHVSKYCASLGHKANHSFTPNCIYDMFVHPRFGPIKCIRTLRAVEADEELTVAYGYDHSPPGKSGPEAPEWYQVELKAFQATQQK
# How it was run: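 MCF7 cells in estrogen-free medium were treated with compound for 24 h, then with 10 nM β-estradiol plus compound for a further 24 h. pS2 and GAPDH mRNA levels were measured by semiquantitative RT-PCR.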
# [2] = target: T1, Histone-lysine N-methyltransferase SETD7 (Homo sapiens); assay: Inhibition of Set7/9 in human MCF7 cells assessed as suppression of beta-estradiol-induced ERE promoter activation at 3 to 10 uM preincubated for 18 hrs followed by beta-estradiol addition measured after 24 hrs by luciferase reporter gene assay; assay type: cell-based
# How it was run: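 MCF7 cells were switched to estrogen-free medium (phenol red-free RPMI, 10% charcoal-stripped FBS) for 3 days, then transfected with pGL4-3×ERE-TA2 and hRuc-TK. After 6 h, compound was added. After 18 h more, cells received ± 10 nM β-estradiol for 24 h. Dual-luciferase readout: firefly normalized to Renilla, given as fold over unstimulated cells. Four independent assays, SD.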
# [3] = target: T2, Histone-lysine N-methyltransferase SETD7 (Homo sapiens, UniProt Q8WTS6); assay: Inhibition of recombinant Set7/9 (unknown origin) expressed in Escherichia coli BL21 (DE3) using biotinylated histone H3-derived peptide/SAM as substrate by alphaLISA
# T2 sequence (Q8WTS6 whole entry): T1 sequence (whole entry)
# MCF7 = assay: Effect on ERalpha expression in human MCF7 cells at 10 to 100 uM after 48 hrs by immunoblotting analysis; assay type: functional, cell-based
# How it was run: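 MCF7 cells were treated with various concentrations for 48 h. Lysates were made in RIPA buffer with protease inhibitors, separated by SDS-PAGE, transferred to PVDF and immunoblotted for ERα with a rabbit polyclonal antibody. Detection was by chemiluminescence.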
# [4] = target: T1, Histone-lysine N-methyltransferase SETD7 (Homo sapiens); assay: Inhibition of Set7/9 (unknown origin) expressed in Escherichia coli BL21 (DE3) by fluorogenic assay
inhibition [1],inhibition [2],IC50 [3],inhibition [4],SMILES,Activity (MCF7)
Active,Active,,,CC/C(=C(\c1ccccc1)c1ccc(OCCN(C)C)cc1)c1ccccc1,
,,> 100 µM,,CC(=O)N1CCC(=C2c3ccccc3C=Cc3ccccc32)CC1,
,,,inactive,O=C(c1ccc(F)cc1)C1CCN(CCn2c(=O)[nH]c3ccccc3c2=O)CC1,inactive
,,,inactive,Cc1ccc(/C(=C\CN2CCCC2)c2ccccn2)cc1,inactive
